Reference: ChEMBL document CHEMBL4152283, “Discovery of potent and novel smoothened antagonists via structure-based virtual screening and biological assays” (Eur J Med Chem, 2018)
Active and inactive are the calls of the source. No cut-off for these calls is given here.

Target: T1, Protein smoothened (Homo sapiens, UniProt Q99835)
Assay: Antagonist activity at Smo receptor (unknown origin)
Format: functional

T1 sequence (Q99835 whole entry): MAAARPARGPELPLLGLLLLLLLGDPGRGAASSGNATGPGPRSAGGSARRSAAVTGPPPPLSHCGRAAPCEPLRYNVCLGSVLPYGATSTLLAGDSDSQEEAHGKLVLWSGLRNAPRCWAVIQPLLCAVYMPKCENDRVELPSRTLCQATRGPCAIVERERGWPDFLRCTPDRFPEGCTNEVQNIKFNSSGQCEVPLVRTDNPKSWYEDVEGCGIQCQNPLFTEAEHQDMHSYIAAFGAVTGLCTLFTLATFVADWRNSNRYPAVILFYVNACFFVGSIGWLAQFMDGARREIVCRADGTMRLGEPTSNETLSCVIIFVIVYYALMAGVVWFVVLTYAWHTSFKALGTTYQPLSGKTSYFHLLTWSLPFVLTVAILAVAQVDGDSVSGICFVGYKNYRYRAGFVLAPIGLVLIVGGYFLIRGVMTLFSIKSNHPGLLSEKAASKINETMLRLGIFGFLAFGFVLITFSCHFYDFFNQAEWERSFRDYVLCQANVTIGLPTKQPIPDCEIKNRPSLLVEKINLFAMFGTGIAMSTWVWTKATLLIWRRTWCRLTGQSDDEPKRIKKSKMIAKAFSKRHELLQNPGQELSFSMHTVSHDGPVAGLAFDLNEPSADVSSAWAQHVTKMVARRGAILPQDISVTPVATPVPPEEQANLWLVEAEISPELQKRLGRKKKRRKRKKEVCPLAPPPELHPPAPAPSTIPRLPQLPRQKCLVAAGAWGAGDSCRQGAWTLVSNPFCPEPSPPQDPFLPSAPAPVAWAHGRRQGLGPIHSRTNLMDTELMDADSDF

IC50 [nM] | Compound
10 | COc1cc(C(=O)NC(=N)Nc2cccc(NC(=O)c3ccc(-c4ccccc4)cc3)c2)cc(OC)c1OC

Target: T1, Protein smoothened
Assay: Displacement of BODIPY-Cyclopamine from human HA-tagged Smo receptor expressed in human U2OS cells at 3 to 1000 nM by DAPI staining based fluorescence microscopic method
Format: cell-based
Outline: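 Puromycin-selected U2OS clone expressing HA-tagged human Smo, seeded 10,000 cells/well in 10% serum DMEM and cultured 48 h at 37 °C. Cells fixed in 4% PFA for 20 min, DAPI (5 µg/mL) for 10 min, PBS washes, then 2 h at room temperature with 100 nM BODIPY-cyclopamine plus serially diluted compound. PBST washes, automated high-content fluorescence imaging, data normalized to GDC-0449. Sigmoidal fit for IC50. Ki by Cheng-Prusoff using probe Kd 255 ± 57 nM.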

inhibition | Compound
Active | Cc1ccc(NCc2cccn2-c2nnc(N3CCC(C(=O)NC4CCCCC4C)CC3)s2)cc1 (stereo not given)

Target: Protein smoothened (Mus musculus, UniProt P56726)
Sequence (P56726 whole entry): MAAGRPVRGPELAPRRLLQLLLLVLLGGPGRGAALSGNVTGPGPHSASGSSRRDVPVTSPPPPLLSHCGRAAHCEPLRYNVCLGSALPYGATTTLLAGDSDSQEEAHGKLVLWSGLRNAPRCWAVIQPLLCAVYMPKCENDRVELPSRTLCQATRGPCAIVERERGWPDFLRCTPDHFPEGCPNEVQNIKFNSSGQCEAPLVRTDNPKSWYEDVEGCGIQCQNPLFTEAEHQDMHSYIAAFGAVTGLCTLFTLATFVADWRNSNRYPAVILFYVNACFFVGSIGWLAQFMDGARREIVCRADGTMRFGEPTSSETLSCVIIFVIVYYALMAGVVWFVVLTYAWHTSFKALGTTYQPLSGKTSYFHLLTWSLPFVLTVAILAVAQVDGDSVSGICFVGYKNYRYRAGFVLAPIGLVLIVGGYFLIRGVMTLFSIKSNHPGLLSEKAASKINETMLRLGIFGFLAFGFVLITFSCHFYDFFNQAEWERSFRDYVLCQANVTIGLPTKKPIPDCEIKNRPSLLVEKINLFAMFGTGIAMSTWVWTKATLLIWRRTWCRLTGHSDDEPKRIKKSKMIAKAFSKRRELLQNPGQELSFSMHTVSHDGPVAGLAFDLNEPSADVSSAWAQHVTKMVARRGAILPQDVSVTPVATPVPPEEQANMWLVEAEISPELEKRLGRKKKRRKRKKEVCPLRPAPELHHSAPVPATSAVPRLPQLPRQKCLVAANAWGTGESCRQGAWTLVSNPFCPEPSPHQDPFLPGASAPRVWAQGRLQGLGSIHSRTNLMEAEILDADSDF
Assay: Antagonist activity at Smo receptor in mouse NIH/3T3 cells harboring GRE-Luc assessed as inhibition of SAG-induced Hh signaling pathway co-incubated with SAG measured after 48 hrs by luciferase reporter gene assay

Compound | IC50 [µM]
CN(C(=O)Cn1c(=O)n(CCCC(=O)NCc2ccccc2)c(=O)c2sccc21)c1ccccc1 | > 10
Cc1ccc(NCc2cccn2-c2nnc(N3CCC(C(=O)N4CCC(O)C4)CC3)s2)cc1 (stereo not given) | 7.6
O=C1CC(NC2CCN(c3ccc(C(F)(F)F)cn3)CC2)C(=O)N1c1ccc(F)cc1 (stereo not given) | > 10
COc1cccc2c1OC1(C)CC2NC(=O)N1c1cccc(C(=O)N2CCN(c3ccccc3F)CC2)c1 (stereo not given) | > 10
Cc1ccc(NC(=O)CSc2nc3ccc(NC(=O)c4ccccc4Cl)cc3s2)cc1Cl | > 10
Cc1ccc(NCc2cccn2-c2nnc(N3CCC(C(=O)NC4CC4)CC3)s2)cc1 | 4.2
Cc1c(C(=O)NC2CCCCC2)sc2ncn(CC(=O)Nc3cccc(C(F)(F)F)c3)c(=O)c12 | > 10
CCNC(=O)C1CCN(c2nnc(-n3cccc3CNc3ccc(C)cc3)s2)CC1 | 5.2
COc1ccc(-n2nc(C(=O)NCC(=O)Nc3nc4ccccc4s3)c3ccccc3c2=O)cc1 | > 10
CCn1cc(C(=O)O)c(=O)c2cc(F)c(N3CCN(C(=S)NC(=O)Cc4ccc(Cl)cc4)CC3)cc21 | > 10
CCC(Sc1nnc2c(=O)n(-c3ccc(C)c(C)c3)ccn12)C(=O)Nc1ccccc1C (stereo not given) | > 10
Cc1ccc(-c2cc3c(N4CCC(C(=O)NC(C)c5ccccc5)CC4)nccn3n2)cc1C (stereo not given) | 4.6
COc1ccc2[nH]cc(CCNC(=O)c3ccccc3NC(=O)c3nsc4ccccc34)c2c1 | > 10
Cc1ccc(NCc2cccn2-c2nnc(N3CCC(C(=O)N4CCCC4)CC3)s2)cc1 | 4.3
COc1ccc(Cl)cc1NC(=O)c1ccc(-n2nc(OCc3cccc(F)c3)ccc2=O)cc1 | > 10
Cc1cccc(CNC(=O)Cc2cccc(N(Cc3ccccc3)C(=O)c3ccc(C#N)cc3)c2)c1 | > 10
COc1cc(F)ccc1S(=O)(=O)NCCNc1nc(-c2ccc(F)cc2)nc2ccccc12 | > 10
CC1CCN(C(C)CNC(=O)c2ccc3c(c2)NC(=O)C(CS(=O)(=O)Cc2ccc(F)cc2Cl)N3)CC1 (stereo not given) | > 10
Cc1ccc(NCc2cccn2-c2nnc(N3CCC(C(=O)NCC(C)(C)O)CC3)s2)cc1 | 4.3
CC(C)c1ccc(NC(=O)c2cc(S(=O)(=O)N3CCN(c4ccccc4F)CC3)ccc2F)cc1 | > 10
O=C(CSc1nnc(CNC(=O)c2cccs2)n1-c1ccccc1)Nc1nc2ccccc2s1 | > 10

Continued, values first:

IC50 [µM] | Compound
3 | CC1Cc2ccccc2N1C(=O)c1ccc(=O)n(CCC(=O)N2CCN(c3ccccc3)CC2)n1 (stereo not given)
2.4 | O=C(Nc1ccc(N2CCN(Cc3ccccc3O)CC2)nc1)c1ccccc1C(F)(F)F
1.7 | Cc1ccc(NCc2cccn2-c2nnc(N3CCC(C(=O)NCC4CC4)CC3)s2)cc1
1.2 | O=C(Nc1cccc(N2CCCN(Cc3ccc(F)c(F)c3)C2=O)c1)OCc1ccccc1
1.2 | Cc1ccc(NCc2cccn2-c2nnc(N3CCC(C(=O)NC(C)C)CC3)s2)cc1
1.1 | Cc1ccc(NCc2cccn2-c2nnc(N3CCC(C(=O)NCC(C)C)CC3)s2)cc1
0.95 | Cc1oc(-c2cccc(Cl)c2)nc1CN1CCC(C(=O)NC2CCCc3ccccc32)CC1 (stereo not given)
0.66 | Cc1ccc(NCc2cccn2-c2nnc(N3CCC(C(=O)NC4CCCCC4)CC3)s2)cc1
0.53 | Cc1ccc(NCc2cccn2-c2nnc(N3CCC(C(=O)NC4CCCC4)CC3)s2)cc1
0.24 | Cc1ccc(NCc2cccn2-c2nnc(N3CCC(C(=O)NC4CCCCC4C)CC3)s2)cn1 (stereo not given)
0.058 | Cc1ccc(NCc2cccn2-c2nnc(N3CCC(C(=O)NC4CCCCC4C)CC3)s2)nc1 (stereo not given)
0.047 | Cc1ccc(NCc2cccn2-c2nnc(N3CCC(C(=O)NC4CCCCC4C)CC3)s2)cc1 (stereo not given)
